# How the values were obtained:
# A-431 = experiment: Cytotoxicity against human A431 cells assessed as growth inhibition measured after 72 hrs by SRB assay; format: functional
# In short: (§1)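 Cancer lines were kept in DMEM with 10% FBS and glutamine at 37 °C, 5% CO2, and seeded at 2500–4000 cells per well in duplicate. Compound (from 40 mM DMSO stocks) was added 24 h after plating and left for 72 h. Cells were TCA-fixed, stained with SRB and read at 540 nm. GI50 came from an eight-point dose-response, using the change from day-0 optical density, with three to four independent replicates.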
# A2780 = experiment: Cytotoxicity against human A2780 cells assessed as growth inhibition measured after 72 hrs by SRB assay; format: functional; in short: as §1
# [1] = Selectivity index, ratio of GI50 for human MCF10A cells to GI50 for human HT-29 cells by SRB assay; format: toxicity; conditions: MCF10A cells versus HT-29 cells, read-out: RatioGI50
# In short: (§2)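 Fold selectivity is the MCF10A GI50 divided by the cancer-line GI50. Each GI50 is from the 72 h SRB assay: eight-point dose-response, day-0 optical density baseline, three to four separate replicates.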
# DU-145 = experiment: Cytotoxicity against human DU-145 cells assessed as growth inhibition measured after 72 hrs by SRB assay; format: functional; in short: as §1
# MIA PaCa-2 = experiment: Cytotoxicity against human MIA cells assessed as growth inhibition measured after 72 hrs by SRB assay; format: functional; in short: as §1
# MCF7 = experiment: Cytotoxicity against human MCF-7 cells assessed as growth inhibition measured after 72 hrs by SRB assay; format: functional; in short: as §1
# [2] = Cytotoxicity against human SJG2 cells assessed as growth inhibition measured after 72 hrs by SRB assay; format: functional; conditions: SJ-G2; in short: as §1
# BE(2)-C = experiment: Cytotoxicity against human BE2C cells assessed as growth inhibition measured after 72 hrs by SRB assay; format: functional; in short: as §1
# NCI-H460 = experiment: Cytotoxicity against human H460 cells assessed as growth inhibition measured after 72 hrs by SRB assay; format: functional; in short: as §1
# HT-29 = experiment: Cytotoxicity against human HT29 cells assessed as growth inhibition measured after 72 hrs by SRB assay; format: functional; in short: as §1
# U-87 MG = experiment: Cytotoxicity against human U87 cells assessed as growth inhibition measured after 72 hrs by SRB assay; format: functional, U-87MG ATCC; in short: as §1
# [3] = Cytotoxicity against human MCF10A cells assessed as growth inhibition measured after 72 hrs by SRB assay; format: cell-based, MCF-10A
# [4] = Selectivity index, ratio of GI50 for human MCF10A cells to GI50 for human MCF-7 cells by SRB assay; format: toxicity; conditions: MCF10A cells versus MCF-7 cells, read-out: RatioGI50; in short: as §2
# [5] = target: T1, Aryl hydrocarbon receptor (Homo sapiens, UniProt P35869); experiment: Activation of AhR in human HT29-Lucia cells expressing secreted Lucia luciferase reporter gene assessed as increase in receptor transactivation by measuring fold increase in reporter activity at 5 uM measured after 48 hrs by luciferase reporter gene assay relative to control; format: cell-based; conditions: HT-29, human, read-out: FC
# T1 sequence (P35869 whole entry): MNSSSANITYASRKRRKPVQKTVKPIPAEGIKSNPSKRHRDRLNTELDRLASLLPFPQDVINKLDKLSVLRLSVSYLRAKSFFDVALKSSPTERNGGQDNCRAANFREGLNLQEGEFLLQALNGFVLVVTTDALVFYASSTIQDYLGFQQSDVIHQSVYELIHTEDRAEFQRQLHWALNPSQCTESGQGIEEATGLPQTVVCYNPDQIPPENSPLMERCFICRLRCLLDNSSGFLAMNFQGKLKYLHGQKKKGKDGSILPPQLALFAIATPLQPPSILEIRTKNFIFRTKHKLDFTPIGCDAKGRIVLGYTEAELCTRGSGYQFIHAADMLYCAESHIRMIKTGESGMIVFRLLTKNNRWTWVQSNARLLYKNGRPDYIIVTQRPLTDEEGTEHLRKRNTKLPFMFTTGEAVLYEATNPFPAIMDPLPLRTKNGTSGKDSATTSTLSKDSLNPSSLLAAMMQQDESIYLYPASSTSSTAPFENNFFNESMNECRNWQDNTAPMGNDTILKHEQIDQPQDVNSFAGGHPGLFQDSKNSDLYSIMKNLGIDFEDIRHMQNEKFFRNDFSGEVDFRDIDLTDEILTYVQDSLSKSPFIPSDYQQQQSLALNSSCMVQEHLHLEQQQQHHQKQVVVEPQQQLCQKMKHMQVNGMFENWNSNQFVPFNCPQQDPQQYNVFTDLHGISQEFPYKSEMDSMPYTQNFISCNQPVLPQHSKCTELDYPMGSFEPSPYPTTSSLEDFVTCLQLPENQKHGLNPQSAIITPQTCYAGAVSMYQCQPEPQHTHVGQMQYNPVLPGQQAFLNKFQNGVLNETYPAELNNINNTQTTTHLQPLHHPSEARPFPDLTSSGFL
# In short: (§3)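 HT29-Lucia cells (stable secreted Lucia luciferase reporter under a minimal promoter with the human CYP1A1 regulatory sequence, six DREs) were grown without antibiotics for 24 h before compound addition. At 24 and 48 h, supernatant was read by luminescence with QUANTI-Luc. Assays were run twice, and values are fold-change versus DMSO-treated cells. FICZ and CH223191 (5 μM) were included as controls.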
# [6] = target: T1, Aryl hydrocarbon receptor; experiment: Activation of AhR in human HT29-Lucia cells expressing secreted Lucia luciferase reporter gene assessed as increase in receptor transactivation by measuring fold increase in reporter activity at 5 uM measured after 24 hrs by luciferase reporter gene assay relative to control; format: cell-based; conditions: HT-29, human, read-out: FC; in short: as §3
# [7] = Selectivity index, ratio of GI50 for human MCF10A cells to GI50 for human A2780 cells by SRB assay; format: toxicity; conditions: MCF10A cells versus A2780 cells, read-out: RatioGI50; in short: as §2
# [8] = Selectivity index, ratio of GI50 for human MCF10A cells to GI50 for human H460 cells by SRB assay; format: toxicity; conditions: MCF10A cells versus H460 cells, read-out: RatioGI50; in short: as §2
# MDA-MB-468 = experiment: Cytotoxicity against human MDA-MB-468 cells assessed as growth inhibition measured after 72 hrs by SRB assay; format: functional; in short: as §1
# T47D = experiment: Cytotoxicity against human T47D cells assessed as growth inhibition measured after 72 hrs by SRB assay; format: functional; in short: as §1
# CYP1A1 = target: T2, CYP1A1 (Homo sapiens, UniProt P35869); experiment: Activation of AhR in human MDA-MB-468 cells assessed as fold increase in CYP1A1 mRNA expression at 5 uM measured after 8 hrs by qPCR assay relative to control; format: cell-based; conditions: read-out: FC
# T2 sequence (P35869 whole entry): T1 sequence (P35869 whole entry)
# In short: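 MDA-MB-468 cells were exposed for 8 h, then total RNA was extracted. CYP1A1 was quantified by qPCR with β2M as reference: 95 °C for 5 min, then 40 cycles of 95 °C for 5 s and 60 °C for 10 s. Fold change was calculated by the comparative Ct method.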
# [9] = target: T1, Aryl hydrocarbon receptor; experiment: Activation of AhR in human HT29-Lucia cells expressing secreted Lucia luciferase reporter gene assessed as increase in receptor transactivation by measuring fold increase in reporter activity at 25 uM measured after 24 hrs by luciferase reporter gene assay relative to control; format: cell-based; conditions: HT-29, human, read-out: FC; in short: as §3
# [10] = Selectivity index, ratio of GI50 for human MCF10A cells to GI50 for human MDA-MB-468 cells by SRB assay; format: toxicity; conditions: MCF10A cells versus MDA-MB-468 cells, read-out: RatioGI50; in short: as §2
# [11] = target: T1, Aryl hydrocarbon receptor; experiment: Activation of AhR in human HT29-Lucia cells expressing secreted Lucia luciferase reporter gene assessed as increase in receptor transactivation by measuring fold increase in reporter activity at 25 uM measured after 48 hrs by luciferase reporter gene assay relative to control; format: cell-based; conditions: HT-29, human, read-out: FC; in short: as §3
# [12] = Selectivity index, ratio of GI50 for human MCF10A cells to GI50 for human T47D cells by SRB assay; format: toxicity; conditions: MCF10A cells versus T47D cells, read-out: RatioGI50; in short: as §2
SMILES,GI50 (A-431),GI50 (A2780),selectivity ratio [1],GI50 (DU-145),GI50 (MIA PaCa-2),GI50 (MCF7),GI50 [2],GI50 (BE(2)-C),GI50 (NCI-H460),GI50 (HT-29),GI50 (U-87 MG),GI50 at 72 h [3],further results
COc1ccc(NCC(O)COc2ccc(/C=C(\C#N)c3ccc(Cl)c(Cl)c3)cc2)cc1 (racemic),62 µM,17 µM,5.1,28 µM,27 µM,5.2 µM,32 µM,41 µM,16 µM,3.7 µM,29 µM,19 µM,selectivity ratio [4]: 3.6
Cc1ccccc1/N=N/c1ccc(NC(=O)c2ccnn2C)c(C)c1,–,–,–,–,–,–,–,–,–,–,–,–,fold induction at 5 µM [5]: 0.59; fold induction at 5 µM [6]: 0.69
N#C/C(=C\c1ccc(OCC(O)CNc2ccccc2)cc1)c1ccc(Cl)c(Cl)c1 (racemic),16 µM,4.4 µM,–,22 µM,17 µM,13 µM,18 µM,13 µM,14 µM,10 µM,26 µM,18 µM,selectivity ratio [7]: 4
CC1CCCCN1CC(O)COc1ccc(/C=C(\C#N)c2ccc(Cl)c(Cl)c2)cc1 (racemic),1.6 µM,2.7 µM,6.9,3 µM,2.7 µM,2.1 µM,2.8 µM,2.4 µM,2.7 µM,0.36 µM,2.9 µM,2.5 µM,–
N#C/C(=C\c1ccc(OCC(O)CN2CCN(c3ccc(Br)cc3)CC2)cc1)c1ccc(Cl)c(Cl)c1 (racemic),> 50 µM,14 µM,–,31 µM,57 µM,24 µM,21 µM,40 µM,> 50 µM,16 µM,> 50 µM,49 µM,selectivity ratio [7]: 3.5
N#C/C(=C\c1ccc(OCC(O)CN2CCN(c3ccccc3F)CC2)cc1)c1ccc(Cl)c(Cl)c1 (racemic),14 µM,17 µM,–,18 µM,24 µM,11 µM,18 µM,21 µM,1.6 µM,5.4 µM,20 µM,15 µM,selectivity ratio [8]: 9.3
O=Cc1c2[nH]c3ccccc3c2cc2[nH]c3ccccc3c12,–,–,–,–,–,–,–,–,–,–,–,–,fold induction at 5 µM [5]: 4.82; fold induction at 5 µM [6]: 2.85
N#C/C(=C\c1ccc(OCC(O)CN2CCCCC2)cc1)c1ccc(Cl)c(Cl)c1 (racemic),2.1 µM,2.7 µM,3.8,2.9 µM,2.6 µM,2.5 µM,2.5 µM,2.5 µM,3 µM,0.66 µM,3 µM,2.5 µM,–
CN(C)CC(O)COc1ccc(/C=C(\C#N)c2ccc(Cl)c(Cl)c2)cc1 (racemic),1.6 µM,2.5 µM,3.7,2.7 µM,2.3 µM,1.9 µM,2.7 µM,2.5 µM,2.8 µM,0.75 µM,3.2 µM,2.8 µM,–
N#C/C(=C\c1ccc(OCC(O)CN2CCN(c3ccc(C#N)cc3)CC2)cc1)c1ccc(Cl)c(Cl)c1 (racemic),20 µM,15 µM,–,17 µM,> 50 µM,5.8 µM,> 50 µM,31 µM,> 50 µM,50 µM,> 50 µM,47 µM,"GI50 (MDA-MB-468): 6 µM; GI50 (T47D): 2.3 µM; fold induction at 8 h, 5 µM (CYP1A1): 7.6; fold induction at 25 µM [9]: 1.69; selectivity ratio [10]: 7.8; fold induction at 25 µM [11]: 1.84; selectivity ratio [12]: 20; selectivity ratio [4]: 8.1"
CC(=O)N1CCN(CC(O)COc2ccc(/C=C(\C#N)c3ccc(Cl)c(Cl)c3)cc2)CC1 (racemic),10 µM,6.9 µM,–,15 µM,16 µM,5.3 µM,13 µM,11 µM,14 µM,8.6 µM,21 µM,16 µM,GI50 (MDA-MB-468): 5.9 µM; GI50 (T47D): 6.8 µM; selectivity ratio [10]: 2.7; selectivity ratio [12]: 2.3; selectivity ratio [4]: 3
